In assay [1] the target is T1, Farnesyl pyrophosphate synthase (Homo sapiens, UniProt P14324).
T1 sequence (P14324 whole entry): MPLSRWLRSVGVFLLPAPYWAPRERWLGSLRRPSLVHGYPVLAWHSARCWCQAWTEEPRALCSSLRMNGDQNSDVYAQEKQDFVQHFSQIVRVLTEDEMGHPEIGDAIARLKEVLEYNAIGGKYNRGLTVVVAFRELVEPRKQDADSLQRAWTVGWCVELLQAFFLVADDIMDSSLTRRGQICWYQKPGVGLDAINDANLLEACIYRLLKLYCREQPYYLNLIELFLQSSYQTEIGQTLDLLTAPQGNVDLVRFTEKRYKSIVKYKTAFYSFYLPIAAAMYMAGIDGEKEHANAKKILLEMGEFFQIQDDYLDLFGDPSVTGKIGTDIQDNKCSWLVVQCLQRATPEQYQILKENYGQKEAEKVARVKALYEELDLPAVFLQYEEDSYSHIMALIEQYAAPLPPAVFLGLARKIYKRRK
Kind of assay: Inhibition of recombinant FDPS (unknown origin) using GPP as substrate pretreated for 10 mins followed by substrate addition measured after 30 mins in presence of [14C]-IPP by liquid scintillation counting method. Summed up:
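Recombinant FDPS was a gift from an academic laboratory. Each compound was tested in duplicate at multiple concentrations across three independent experiments to obtain IC50, with zoledronic acid as positive control in every run.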

Assay [2] deals with T2, Geranylgeranyl pyrophosphate synthase (Homo sapiens, UniProt O95749).
T2 sequence (O95749 whole entry): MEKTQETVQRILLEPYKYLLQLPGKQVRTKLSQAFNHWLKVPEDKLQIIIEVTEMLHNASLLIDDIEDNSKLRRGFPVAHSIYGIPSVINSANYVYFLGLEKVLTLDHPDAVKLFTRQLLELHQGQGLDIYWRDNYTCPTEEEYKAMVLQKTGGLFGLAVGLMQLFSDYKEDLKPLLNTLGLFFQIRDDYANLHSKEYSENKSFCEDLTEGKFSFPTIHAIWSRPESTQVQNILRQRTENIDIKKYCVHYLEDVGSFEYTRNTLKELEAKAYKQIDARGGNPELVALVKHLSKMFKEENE
Kind of assay: Inhibition of recombinant GGDPS (unknown origin) using FPP as substrate pretreated for 10 mins followed by substrate addition measured after 30 mins in presence of [14C]-IPP by liquid scintillation counting method. The method, boiled down:
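Commercial recombinant GGDPS was used, following a previously described protocol. Each compound was run in duplicate at several concentrations across three independent experiments, and IC50 was reported with digeranyl bisphosphate as the positive control in every run.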

For assay [3], the target named is T3, Geranylgeranyl pyrophosphate synthase (Homo sapiens) (UniProt O95749).
T3 sequence (whole entry): T2 sequence (O95749 whole entry)
Kind of assay: Inhibition of GGDPS in human […] cells assessed as increase in Rap1a level at 1 to 10 uM by Western blot analysis. Format: cell-based. Summed up:
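RPMI-8226 cells were treated for 48 h with varying compound concentrations or lovastatin (10 μM). RIPA lysates containing protease and phosphatase inhibitors were protein-equalized by BCA, then run on SDS-PAGE and transferred to PVDF. Blots were probed with an antibody detecting only unmodified (non-geranylgeranylated) Rap1a, with β-tubulin as loading control, and developed by HRP secondary and ECL.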
In general terms: A western blot detects proteins with antibodies after separation by electrophoresis.

Assay [4] deals with T3, Geranylgeranyl pyrophosphate synthase (Homo sapiens). As to the kind of experiment: Inhibition of GGDPS in human […] cells assessed as decrease in Rab GTPase geranylgeranylation by measuring accumulation of intracellular lambda light chain after 48 hrs by ELISA. Format: cell-based. Summed up:
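RPMI-8226 myeloma cells were exposed for 48 h to a range of test concentrations, with lovastatin (10 μM) as positive control. Whole-cell lysates were made in RIPA buffer with protease and phosphatase inhibitors. Intracellular lambda light chain was quantified by human lambda ELISA and normalized to BCA total protein. Data are % of control, mean + SD, n=3; unpaired two-tailed t-test, p < 0.05.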

For a further assay, the species on record is Homo sapiens. Kind of assay: Selectivity ratio of IC50 for recombinant FDPS (unknown origin) to IC50 for recombinant GGDPS (unknown origin). The method, boiled down:
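Ratio of FDPS IC50 to GGDPS IC50. Both enzymes were recombinant: FDPS from an academic source, GGDPS commercial. Each IC50 came from duplicate wells at multiple concentrations in three independent experiments. Positive controls were zoledronic acid for FDPS and digeranyl bisphosphate for GGDPS.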

Assay [5] has as its target T3, Geranylgeranyl pyrophosphate synthase (Homo sapiens). Conditions: 50 to 1000 nM.
For assay [6] the target is unchanged. Conditions: 50 to 1000 nM. This is another data set of the same source.

Calls of active or inactive are those of the source. No cut-off for these calls is given here.

What is called IC50 is the point on the concentration scale where inhibition reaches its midpoint. On to `CC(C)=CCC/C(C)=C/CCn1cc(CC(C)(P(=O)(O)O)P(=O)(O)O)nn1` (mixture of isomers) [listing 1 of 2 here], for which the figures for the half-maximal inhibitory concentration (IC50) in assay [1] and in assay [2] were 24.1 µM and 0.1 µM, respectively.
For the compound `CC(C)=CCC/C(C)=C/CCn1cc(CC(C)(P(=O)(O)O)P(=O)(O)O)nn1` [listing 1 of 2 here], in assay [1], the IC50 was found to be 43.1 µM.
As for `CC(C)=CCC/C(C)=C/CCn1cc(CC(C)(P(=O)(O)O)P(=O)(O)O)nn1` [listing 2 of 2 here], the MEC in assay [3] and in assay [4] was 0.02 µM each time. Further, in the assay filed under Homo sapiens, the Ratio IC50 amounted to 345.
In the case of `CC(C)=CCC/C(C)=C\CCn1cc(CC(C)(P(=O)(O)O)P(=O)(O)O)nn1`, in assay [1], the IC50 was found to be 59.6 µM. For the same compound, the MEC in assay [3] and in assay [4] was 0.025 µM each time. Moreover, the Ratio IC50 in the assay filed under Homo sapiens was found to be 693.
With `CC(C)=CCC/C(C)=C/CCn1cc(CC(C)(P(=O)(O)O)P(=O)(O)O)nn1` (mixture of isomers) [listing 2 of 2 here], the MEC in assay [3] and in assay [4] was 0.03 µM in each case. Further, the Ratio IC50 in the assay listed under Homo sapiens came out at 241.
Regarding `CC(C)=CCC/C(C)=C\Cn1cc(CC(C)(P(=O)(O)O)P(=O)(O)O)nn1`, the IC50 in assay [1] is above 100 µM; in assay [2] it was 0.92 µM. Also, the MEC in assay [3] and in assay [4] was 0.1 µM each time. Also, in the assay listed under Homo sapiens, the Ratio IC50 is above 108.
On to `CC(C)=CCCC(C)=CCn1cc(CC(P(=O)(O)O)P(=O)(O)O)nn1` (mixture of isomers), for which the inhibition entry in assay [5] and in assay [6] was “Active” throughout.
Take `CC(C)=CCCC(C)=CCn1cc(CC(C)(P(=O)(O)O)P(=O)(O)O)nn1` (mixture of isomers): the results for the IC50 in assay [1] and in assay [2] were 62.2 µM and 1.27 µM, respectively. Besides, the MEC in assay [3] and in assay [4] was 0.1 µM in each case. Also, in the assay listed under Homo sapiens, the Ratio IC50 was determined as 49.
Consider `CC(C)=CCC/C(C)=C/Cn1cc(CC(C)(P(=O)(O)O)P(=O)(O)O)nn1`, for which the IC50 was determined as 71.4 µM in assay [1] and 20.5 µM in assay [2]. Also, the MEC in assay [3] and in assay [4] was 5 µM in each case. Also, the Ratio IC50 in the assay filed under Homo sapiens was 3.5.
Regarding `CCC(Cc1cn(CC=C(C)CCC=C(C)C)nn1)(P(=O)(O)O)P(=O)(O)O`, the figures for the IC50 in assay [1] and in assay [2] were 94.3 µM and 5.85 µM, respectively. In addition, the MEC in assay [3] and in assay [4] was 2.5 µM each time. Moreover, the Ratio IC50 in the assay filed under Homo sapiens is 16.

(Values after ChEMBL document CHEMBL4177743, “α-Methylation enhances the potency of isoprenoid triazole bisphosphonates as geranylgeranyl diphosphate synthase inhibitors” (Bioorg Med Chem, 2018).)
